In ChEMBL document CHEMBL3046654, “Penoxsulam--structure-activity relationships of triazolopyrimidine sulfonamides” (Bioorg Med Chem, 2009):

What was measured:
Pontederia vaginalis [1] = assay: Post-emergence herbicidal activity against three-leaf stage Monochoria vaginalis under green-house condition by water injection treatment method; type: functional
How it was run: (§1)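 Greenhouse paddy test. Seed was sown on saturated Metro Mix, covered with about 0.5 cm mix and held 48 h dark at 30 °C, 95% RH; about 15 d from seed soaking to treatment. Treatment solution was injected into the water. Rates were set per pot surface area, with serial rates made by halving the volume delivered. Held at 16 h day length, 29 °C.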

[2] = system: Schoenoplectiella juncoides; assay: Post-emergence herbicidal activity against two to three-leaf stage Schoenoplectiella juncoides under field condition by foliar application method; type: functional
Echinochloa crus-galli [3] = assay: Post-emergence herbicidal activity against 2-3-leaf stage Echinochloa crus-galli (barnyard grass) under field condition by foliar application method; type: functional
Oryza sativa [4] = assay: Phytotoxicity against two to three-leaf stage indica Oryza sativa (rice) under field condition by foliar application method; type: organism-based; conditions: in vivo
[5] = system: Schoenoplectiella juncoides; assay: Post-emergence herbicidal activity against three-leaf stage Schoenoplectiella juncoides under field condition by water injection treatment method; type: functional
How it was run: (§2)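 Field trials: water-injected treatment applied to transplanted japonica rice and to weeds at the three-leaf stage, under rice-growing conditions in several countries.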

Pontederia vaginalis [6] = assay: Post-emergence herbicidal activity against three-leaf stage Monochoria vaginalis under field condition by water injection treatment method; type: functional; how it was run: as §2
Oryza sativa [7] = assay: Phytotoxicity against three-leaf stage Oryza sativa (rice) under field condition by water injection treatment method; type: organism-based; how it was run: as §2
Echinochloa crus-galli [8] = assay: Post-emergence herbicidal activity against three-leaf stage Echinochloa crus-galli (barnyard grass) under field condition by water injection treatment method; type: functional; how it was run: as §2
Cyperus difformis = assay: Post-emergence herbicidal activity against three-leaf stage Cyperus difformis under green-house condition by water injection treatment method; type: functional; how it was run: as §1
[9] = system: Schoenoplectiella juncoides; assay: Post-emergence herbicidal activity against three-leaf stage Schoenoplectiella juncoides under green-house condition by water injection treatment method; type: functional; how it was run: as §1
Echinochloa crus-galli [10] = assay: Post-emergence herbicidal activity against three-leaf stage Echinochloa crus-galli (barnyard grass) under green-house condition by water injection treatment method; type: functional; how it was run: as §1
Oryza sativa [11] = assay: Phytotoxicity against three-leaf stage Oryza sativa (rice) under green-house condition by water injection treatment method; type: organism-based; how it was run: as §1
Ipomoea hederacea = assay: Post-emergence herbicidal activity against Ipomoea hederacea (ivy-leaved morning glory) compound treated as foliar application measured after 2 weeks; type: functional
How it was run: (§3)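 Greenhouse post-emergence foliar screen in 64 cm² pots. Seed treatments were used on some species to aid germination. Plants were grown 7–21 days at 23–29 °C day/22–28 °C night under a 15 h photoperiod. Sprayed at 2–12 cm height and the 1–4 true leaf stage.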

Veronica hederifolia = assay: Post-emergence herbicidal activity against Veronica hederifolia compound treated as foliar application measured after 2 weeks; type: functional; how it was run: as §3
Abutilon theophrasti = assay: Post-emergence herbicidal activity against Abutilon theophrasti (velvetleaf) compound treated as foliar application measured after 2 weeks; type: functional; how it was run: as §3
Amaranthus retroflexus = assay: Post-emergence herbicidal activity against Amaranthus retroflexus compound treated as foliar application measured after 2 weeks; type: functional; how it was run: as §3
Ipomoea = assay: Post-emergence herbicidal activity against Ipomoea spp. compound treated as foliar application measured after 2 weeks; type: functional; how it was run: as §3
Helianthus = assay: Post-emergence herbicidal activity against Helianthus spp. compound treated as foliar application measured after 2 weeks; type: functional; how it was run: as §3
Chenopodium album = assay: Post-emergence herbicidal activity against Chenopodium album compound treated as foliar application measured after 2 weeks; type: functional; how it was run: as §3
Datura stramonium = assay: Post-emergence herbicidal activity against Datura stramonium compound treated as foliar application measured after 2 weeks; type: functional; how it was run: as §3
Xanthium strumarium = assay: Post-emergence herbicidal activity against Xanthium strumarium (cocklebur) compound treated as foliar application measured after 2 weeks; type: functional; how it was run: as §3
Echinochloa crus-galli [12] = assay: Post-emergence herbicidal activity against 3-4-leaf stage Echinochloa crus-galli (barnyard grass) under field condition by foliar application method; type: functional
Oryza sativa [13] = assay: Phytotoxicity against three to four-leaf stage japonica Oryza sativa (rice) under field condition by foliar application method; type: organism-based; conditions: in vivo
Avena fatua = assay: Post-emergence herbicidal activity against Avena fatua compound treated as foliar application measured after 2 weeks; type: functional; how it was run: as §3
Oryza sativa [14] = assay: Phytotoxicity against Oryza sativa (rice); type: organism-based; conditions: in vivo
Digitaria sanguinalis = assay: Post-emergence herbicidal activity against Digitaria sanguinalis (hairy crabgrass) compound treated as foliar application measured after 2 weeks; type: functional; how it was run: as §3
Sorghum halepense = assay: Post-emergence herbicidal activity against Sorghum halepense (Johnson grass) compound treated as foliar application measured after 2 weeks; type: functional; how it was run: as §3
Setaria faberi = assay: Post-emergence herbicidal activity against Setaria faberi (Giant Foxtail) compound treated as foliar application measured after 2 weeks; type: functional; how it was run: as §3
Echinochloa crus-galli [15] = assay: Post-emergence herbicidal activity against Echinochloa crus-galli (barnyard grass) compound treated as foliar application measured after 2 weeks; type: functional; how it was run: as §3
Alopecurus = assay: Post-emergence herbicidal activity against Alopecurus spp. compound treated as foliar application measured after 2 weeks; type: functional; how it was run: as §3
Fallopia convolvulus = assay: Post-emergence herbicidal activity against Fallopia convolvulus compound treated as foliar application measured after 2 weeks; type: functional; how it was run: as §3
Stellaria media = assay: Post-emergence herbicidal activity against Stellaria media compound treated as foliar application measured after 2 weeks; type: functional; how it was run: as §3
Sesbania herbacea = assay: Post-emergence herbicidal activity against three to four-leaf stage Sesbania herbacea under field condition by foliar application method; type: functional

SMILES | GR80 (Pontederia vaginalis [1]) [gAi/ha] | GR80 [2] [gAi/ha] | GR80 (Echinochloa crus-galli [3]) [gAi/ha] | GR10 (Oryza sativa [4]) [gAi/ha] | GR80 [5] [gAi/ha] | GR80 (Pontederia vaginalis [6]) [gAi/ha] | GR10 (Oryza sativa [7]) [gAi/ha] | GR80 (Echinochloa crus-galli [8]) [gAi/ha] | GR80 (Cyperus difformis) [gAi/ha] | GR80 [9] [gAi/ha] | GR80 (Echinochloa crus-galli [10]) [gAi/ha] | GR20 (Oryza sativa [11]) [gAi/ha] | GR80 (Echinochloa crus-galli [12]) [gAi/ha] | GR10 (Oryza sativa [13]) [gAi/ha] | GR80 (Sesbania herbacea) [gAi/ha] | other results
COc1cnc(OC)n2nc(NS(=O)(=O)c3c(OC(CF)CF)cccc3C(F)(F)F)nc12 | 1 | 20 | 15 | > 70 | 15 | 12 | 70 | 35 | 31 | 9 | 14 | 140 |  |  |  | 
COc1cnc(OC)n2nc(NS(=O)(=O)c3c(OCCF)cccc3C(F)(F)F)nc12 | 5.2 | 4 | 5 | > 70 | 5 | 4.4 | 8 | 19 | 8 | 9 | 10 | 14 | 12 | 12 | 10 | GR80 (Ipomoea hederacea): 6 ppm; GR80 (Veronica hederifolia): 6 ppm; GR80 (Abutilon theophrasti): 6 ppm; GR80 (Amaranthus retroflexus): 6 ppm; GR80 (Ipomoea): 6 ppm; GR80 (Helianthus): 6 ppm; GR80 (Chenopodium album): 6 ppm; GR80 (Datura stramonium): 6 ppm; GR80 (Xanthium strumarium): 6 ppm; GR80 (Avena fatua): 66 ppm; GR20 (Oryza sativa [14]): 250 ppm; GR80 (Digitaria sanguinalis): 66 ppm; GR80 (Sorghum halepense): 66 ppm; GR80 (Setaria faberi): 66 ppm; GR80 (Echinochloa crus-galli [15]): 1 ppm; GR80 (Alopecurus): 66 ppm; GR80 (Fallopia convolvulus): 6 ppm; GR80 (Stellaria media): 6 ppm
COc1cnc(OC)n2nc(NS(=O)(=O)c3c(OCC(F)F)cccc3C(F)(F)F)nc12 [PENOXSULAM] | <2 | 6 | 7 | > 70 | 9 | 6 | 35 | 26 | 14 | 12 | 12 | 75 | 9 | 65 | 7 | 
